Key:
Cannabinoid receptor 1 [1] = target: T1, Cannabinoid receptor 1 (Homo sapiens, UniProt P21554); assay: biochemical; format: cell-based, CHO
Cannabinoid receptor 1 [2] = target: T1, Cannabinoid receptor 1; assay: Antagonistic activity towards cannabinoid receptor 1 expressed as [3H]Arachidonic acid release in CHO cells; format: functional, cell-based; conditions: read-out: pA2 (converted)
[3] = target: Cannabinoid receptor 1 (Mus musculus) (UniProt P47746); assay: In vivo least effective dose required to antagonise cannabinoid receptor 1 agonist (WIN-55212) induced hypothermia in mouse upon peroral administration
[4] = target: Cannabinoid receptor 1 (Rattus norvegicus) (UniProt P20272); assay: In vivo effective dose to antagonise cannabinoid receptor 1 agonist (CP-55940) induced hypotension in rat upon peroral administration; format: functional, organism-based
Cannabinoid receptor 2 = Cannabinoid receptor 2 (Homo sapiens, UniProt P34972); assay: Affinity to displace CP-55940 binding from Cannabinoid receptor 2 of human expressed in CHO cells; format: cell-based
Procedure, shortened: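 Bound and free ligand separated by glass-fibre filtration, filter radioactivity counted by liquid scintillation. IC50 values from at least two independent measurements combined and converted to Ki by Cheng-Prusoff.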

[5] = Partition coefficient (logP); format: physicochemical; conditions: octanol/water
Procedure, shortened: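 n-Octanol/water partition measured by RP-HPLC following an OECD method. Mobile phase buffered at pH > 11 on an aluminum-based octadecyl stationary phase.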

[6] = Mean percentage of compound transport through P-glycoprotein; expressed as p-glycoprotein affinity; format: ADME
Procedure, shortened: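 Human MDR1 P-glycoprotein transport across a monolayer of PK1 LLC MDR cells; compound added at 1 µg/mL to one side. Bottom-to-top and top-to-bottom transport measured; Pgp factor taken as the ratio of bottom-to-top to top-to-bottom transport, given as mean percentage of compound transported.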

[7] = Mean percentage of compound transport through membrane; expressed as membrane transport; format: ADME
Procedure, shortened: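 Transport across a PK1 LLC MDR (human MDR1) cell monolayer with compound at 1 µg/mL added to one side. Membrane passage taken as the mean percentage of compound moved bottom-to-top and top-to-bottom at 3 h after addition.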

T1 sequence (P21554 whole entry): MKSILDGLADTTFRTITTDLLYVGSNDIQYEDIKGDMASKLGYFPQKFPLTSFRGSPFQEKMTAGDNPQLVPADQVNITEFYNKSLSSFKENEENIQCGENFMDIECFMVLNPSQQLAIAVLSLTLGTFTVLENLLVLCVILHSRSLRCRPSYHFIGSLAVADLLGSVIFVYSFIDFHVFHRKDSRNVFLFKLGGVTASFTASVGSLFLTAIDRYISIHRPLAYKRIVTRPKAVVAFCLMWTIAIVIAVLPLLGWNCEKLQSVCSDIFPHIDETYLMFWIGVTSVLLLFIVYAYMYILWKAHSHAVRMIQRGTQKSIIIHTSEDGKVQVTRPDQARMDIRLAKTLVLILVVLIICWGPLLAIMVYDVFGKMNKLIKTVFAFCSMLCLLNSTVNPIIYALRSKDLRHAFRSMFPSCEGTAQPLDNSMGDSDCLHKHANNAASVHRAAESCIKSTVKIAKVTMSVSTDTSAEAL
Cannabinoid receptor 1 (Rattus norvegicus), sequence (P20272 whole entry): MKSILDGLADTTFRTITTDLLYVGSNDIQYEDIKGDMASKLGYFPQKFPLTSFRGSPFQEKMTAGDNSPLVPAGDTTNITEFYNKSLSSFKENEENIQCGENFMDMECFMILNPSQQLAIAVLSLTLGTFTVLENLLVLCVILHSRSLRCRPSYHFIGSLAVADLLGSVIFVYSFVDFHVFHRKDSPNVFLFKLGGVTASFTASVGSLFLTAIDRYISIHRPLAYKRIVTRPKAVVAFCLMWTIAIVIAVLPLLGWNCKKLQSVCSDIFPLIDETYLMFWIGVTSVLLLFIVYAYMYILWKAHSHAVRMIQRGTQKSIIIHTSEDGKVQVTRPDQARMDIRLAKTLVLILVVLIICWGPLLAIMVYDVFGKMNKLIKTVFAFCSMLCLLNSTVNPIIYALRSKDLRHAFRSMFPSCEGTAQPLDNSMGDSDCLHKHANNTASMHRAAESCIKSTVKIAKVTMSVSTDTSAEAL
Cannabinoid receptor 2, sequence (P34972 whole entry): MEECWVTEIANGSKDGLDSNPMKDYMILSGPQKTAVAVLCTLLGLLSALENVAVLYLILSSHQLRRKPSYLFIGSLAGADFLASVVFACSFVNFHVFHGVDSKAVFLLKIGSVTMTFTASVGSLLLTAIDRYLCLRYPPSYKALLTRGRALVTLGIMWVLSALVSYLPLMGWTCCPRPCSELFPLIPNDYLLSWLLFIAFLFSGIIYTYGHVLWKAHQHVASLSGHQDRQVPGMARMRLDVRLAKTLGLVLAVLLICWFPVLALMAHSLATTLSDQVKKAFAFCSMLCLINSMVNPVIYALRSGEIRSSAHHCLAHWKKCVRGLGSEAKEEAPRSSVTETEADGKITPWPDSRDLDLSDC
Cannabinoid receptor 1 (Mus musculus), sequence (P47746 whole entry, looked up): as the sequence (P20272 whole entry) above, with E95D counted along it

SMILES | Ki (Cannabinoid receptor 1 [1]) [nM] | Kb (Cannabinoid receptor 1 [2]) [nM] | Ki (Cannabinoid receptor 2) [nM] | other results
C/N=C(\NS(=O)(=O)c1ccc2ccccc2c1)N1CC(c2ccccc2)C(c2ccc(Cl)cc2)=N1 (centres undefined) | 21.8 | 3.16 | – | –
O=C(NS(=O)(=O)c1ccc(Cl)cc1)N1CC(c2ccccc2)C(c2ccc(Cl)cc2)=N1 (centres undefined) | > 1000 | – | – | –
C/N=C(\NS(=O)(=O)c1ccc(C(F)(F)F)cc1)N1CC(c2ccccc2)C(c2ccc(Cl)cc2)=N1 (centres undefined) | – | – | – | LED [3]: 3 mg/kg; ED50 [4]: 8.9 mg/kg
CN/C(=N/S(=O)(=O)c1ccc(C(F)(F)F)cc1)N1C[C@H](c2ccccc2)C(c2ccc(Cl)cc2)=N1 | 35.9 | 1 | 3510 | –
CN/C(=N\S(=O)(=O)c1ccc(Cl)cc1)N1CC(c2ccccc2)C(c2ccc(Cl)cc2)=N1 (centres undefined) | – | – | – | ED50 [4]: 15 mg/kg
C/N=C(\NS(=O)(=O)c1ccccc1Cl)N1CC(c2ccccc2)C(c2ccc(Cl)cc2)=N1 (centres undefined) | 75.4 | 5.01 | > 1000 | –
CN=C(NS(=O)(=O)c1ccc(Cl)cc1)N1C[C@H](c2ccccc2)C(c2ccc(Cl)cc2)=N1 [IBIPINABANT] | – | – | – | logP [5]: 4.8; Activity [6]: 1.4; Activity [7]: 14.8
CN=C(NS(=O)(=O)c1ccc(Cl)cc1)N1CC(c2ccc(F)cc2)C(c2ccc(Cl)cc2)=N1 (centres undefined) | 584 | – | – | –
C/N=C(\NS(=O)(=O)c1ccccc1)N1CC(c2ccccc2)C(c2ccc(Cl)cc2)=N1 (centres undefined) | 170 | 31.6 | – | –
Cc1cc(C)c(S(=O)(=O)NC(=N)N2CC(c3ccccc3)C(c3ccc(Cl)cc3)=N2)c(C)c1 (centres undefined) | 24.2 | 0.398 | > 1000 | –
N=C(NS(=O)(=O)c1ccc(Cl)cc1)N1CC(c2ccccc2)C(c2ccc(Cl)cc2)=N1 (centres undefined) | – | – | – | LED [3]: > 30 mg/kg; ED50 [4]: > 30 mg/kg
COc1ccc(S(=O)(=O)NC(=N)N2CC(c3ccccc3)C(c3ccc(Cl)cc3)=N2)cc1 (centres undefined) | 196 | 5.01 | > 1000 | –
C/N=C(\NS(=O)(=O)c1ccc(Cl)cc1)N1CC(c2ccccc2)C(c2ccc(F)cc2)=N1 (centres undefined) | 214 | 25.1 | – | –
CNC(=NS(=O)(=O)c1cccc(Cl)c1)N1CC(c2ccccc2)C(c2ccc(Cl)cc2)=N1 (centres undefined) | 13.9 | 2.51 | > 1000 | –
C/N=C(\NS(=O)(=O)c1ccc(Cl)cc1)N1C[C@@H](c2ccccc2)C(c2ccc(Cl)cc2)=N1 | – | – | – | ED50 [4]: > 30 mg/kg
NC(=NS(=O)(=O)c1ccc(Cl)cc1)N1CC(c2ccccc2)C(c2ccc(Cl)cc2)=N1 (centres undefined) | 16.1 | 0.316 | > 1000 | logP [5]: 4.3; Activity [6]: 1.7; Activity [7]: 7
Cc1ccc(S(=O)(=O)NC(=N)N2CC(c3ccccc3)C(c3ccc(Cl)cc3)=N2)cc1 (centres undefined) | 197 | 3.98 | > 1000 | LED [3]: > 30 mg/kg; ED50 [4]: > 30 mg/kg

SMILES | Ki (Cannabinoid receptor 1 [1]) [nM] | Kb (Cannabinoid receptor 1 [2]) [nM] | Ki (Cannabinoid receptor 2) [nM] | other results
C/N=C(\NS(=O)(=O)c1ccc(F)cc1)N1CC(c2ccccc2)C(c2ccc(Cl)cc2)=N1 (centres undefined) | 338 | 3.16 | > 1000 | –
CN=C(NS(=O)(=O)c1ccc(OC)cc1)N1CC(c2ccccc2)C(c2ccc(Cl)cc2)=N1 (centres undefined) | 22.9 | 10 | – | –
C/N=C(\NS(=O)(=O)c1c(C)cc(C)cc1C)N1CC(c2ccccc2)C(c2ccc(Cl)cc2)=N1 (centres undefined) | 54.2 | 0.398 | – | –
CNC(=NS(=O)(=O)c1ccc(C(F)(F)F)cc1)N1CC(c2ccccc2)C(c2ccc(Cl)cc2)=N1 (centres undefined) | 221 | 0.501 | > 1000 | –
CS/C(=N\S(=O)(=O)c1ccc(C(F)(F)F)cc1)N1CC(c2ccccc2)C(c2ccc(Cl)cc2)=N1 (centres undefined) | 16.6 | 0.2 | > 1000 | –
CN(C)/C(=N\S(=O)(=O)c1ccc(Cl)cc1)N1CC(c2ccccc2)C(c2ccc(Cl)cc2)=N1 (centres undefined) | 280 | 3.16 | > 1000 | logP [5]: 4.8; Activity [6]: 1.4; Activity [7]: 15.2; ED50 [4]: > 30 mg/kg
C/N=C(\NS(=O)(=O)c1ccc(C(F)(F)F)cc1)N1C[C@H](c2ccccc2)C(c2ccc(Cl)cc2)=N1 | – | – | – | LED [3]: 1 mg/kg; ED50 [4]: 2 mg/kg
C/N=C(\NS(=O)(=O)c1cccc(C(F)(F)F)c1)N1CC(c2ccccc2)C(c2ccc(Cl)cc2)=N1 (centres undefined) | 36.5 | 0.794 | > 1000 | –
N=C(NS(=O)(=O)c1ccc(F)cc1)N1CC(c2ccccc2)C(c2ccc(Cl)cc2)=N1 (centres undefined) | 52.6 | 1 | > 1000 | –
C/N=C(\NS(=O)(=O)c1ccc(C)cc1)N1CC(c2ccccc2)C(c2ccc(Cl)cc2)=N1 (centres undefined) | – | 2.51 | – | –
C/N=C(\NS(=O)(=O)c1ccc(C(F)(F)F)cc1)N1C[C@@H](c2ccccc2)C(c2ccc(Cl)cc2)=N1 | – | – | – | LED [3]: > 30 mg/kg; ED50 [4]: > 30 mg/kg
CN(C)/C(=N\S(=O)(=O)c1ccc(F)cc1)N1CC(c2ccccc2)C(c2ccc(Cl)cc2)=N1 (centres undefined) | > 1000 | > 31.6 | > 1000 | –
CN/C(=N\S(=O)(=O)c1ccc(Cl)cc1)N1C[C@H](c2ccccc2)C(c2ccc(Cl)cc2)=N1 | – | – | – | ED50 [4]: 5.5 mg/kg
CN=C(NS(=O)(=O)c1ccc(Cl)cc1)N1CC(c2ccc(Cl)cc2)C(c2ccc(Cl)cc2)=N1 (centres undefined) | 255 | – | – | –
C/N=C(\NC(=O)c1ccc(Cl)cc1)N1CC(c2ccccc2)C(c2ccc(Cl)cc2)=N1 (centres undefined) | 70.6 | 2 | – | –
CN=C(NS(=O)(=O)c1ccc(C(F)(F)F)cc1)N1C[C@@H](c2ccccc2)C(c2ccc(Cl)cc2)=N1 | 293 | 31.6 | > 1000 | –

Source: ChEMBL document CHEMBL1148395, “Synthesis, biological properties, and molecular modeling investigations of novel 3,4-diarylpyrazolines as potent and selective CB(1) cannabinoid receptor antagonists” (J Med Chem, 2004)
